Reference: ChEMBL document CHEMBL4229376, “Optimization of the pharmacokinetic properties of potent anti-trypanosomal triazine derivatives” (Eur J Med Chem, 2018)
pIC50: −log10 of the molar value.

Key:
[1] = tested on: Trypanosoma cruzi; assay: Antitrypanosomal activity against nifurtimox-sensitive Trypanosoma cruzi Tulahuen CL2 infected in human MRC5 SV2 cells assessed as reduction in parasite burden after 168 hrs by CPRG and Nonidet based spectrophotometric analysis; assay type: functional, organism-based; conditions: Tulahuen CL2, MRC-5 SV2, 168 h
[2] = Cytotoxicity against human MRC5 SV2 cells after 72 hrs by resazurin dye-based fluorimetric analysis; assay type: cell-based; conditions: MRC-5 SV2, 72 h
[3] = tested on: Trypanosoma brucei brucei; assay: Antitrypanosomal activity against suramin-sensitive Trypanosoma brucei brucei Squib 427 after 72 hrs by resazurin dye-based fluorimetric analysis; assay type: functional, organism-based; conditions: Squib 427, 72 h
[4] = tested on: Leishmania infantum; assay: Antileishmanial activity against Leishmania infantum MHOM/MA (BE)/67 amastigotes infected in primary peritoneal mouse macrophages after 120 hrs by giemsa staining-based microscopic analysis; assay type: functional, organism-based; conditions: MHOM/MA (BE)/67, 120 h
[5] = tested on: Plasmodium falciparum; assay: Antiplasmodial activity against chloroquine-resistant Plasmodium falciparum K1 infected in human erythrocytes after 72 hrs by Malstat reagent-based spectrophotometric analysis; assay type: functional, organism-based; conditions: K1, 72 h
[6] = tested on: Peritoneal macrophage; assay: Cytotoxicity against mouse primary peritoneal macrophages after 72 hrs by resazurin dye-based fluorimetric analysis; assay type: cell-based
[7] = Drug metabolism in human liver microsomes assessed as UGT mediated compound […] by measuring parent compound remaining at 5 uM after 60 mins in presence of UDPGA by UPLC/MS/ESI analysis; assay type: ADME; conditions: read-out: Stability
[8] = Drug metabolism in human liver microsomes assessed as UGT mediated compound […] by measuring parent compound remaining at 5 uM after 15 mins in presence of UDPGA by UPLC/MS/ESI analysis; assay type: ADME; conditions: read-out: Stability
[9] = Drug metabolism in human liver microsomes assessed as CYP450 mediated compound […] by measuring parent compound remaining at 5 uM after 15 mins in presence of NADPH by UPLC/MS/ESI analysis; assay type: ADME; conditions: read-out: Stability
[10] = Drug metabolism in mouse liver microsomes assessed as CYP450 mediated compound […] by measuring parent compound remaining at 5 uM after 30 mins in presence of NADPH by UPLC/MS/ESI analysis; assay type: ADME; conditions: read-out: Stability
[11] = Drug metabolism in mouse liver microsomes assessed as UGT mediated compound […] by measuring parent compound remaining at 5 uM after 15 mins in presence of UDPGA by UPLC/MS/ESI analysis; assay type: ADME; conditions: 0.25 h
Method in brief: (§1)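 Metabolic stability was run with mouse liver microsomal fraction (S9) and read as percent parent compound remaining over incubation time. Diclofenac served as the reference compound.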

[12] = Drug metabolism in human plasma assessed as parent compound remaining after 30 mins by UPLC/MS/ESI analysis; assay type: ADME, cell-free; conditions: 0.5 h
[13] = Drug metabolism in mouse liver microsomes assessed as UGT mediated compound […] by measuring parent compound remaining at 5 uM after 60 mins in presence of UDPGA by UPLC/MS/ESI analysis; assay type: ADME; conditions: 1 h; method in brief: as §1
[14] = Drug metabolism in mouse liver microsomes assessed as CYP450 mediated compound […] by measuring parent compound remaining at 5 uM after 60 mins in presence of NADPH by UPLC/MS/ESI analysis; assay type: ADME; conditions: read-out: Stability
[15] = Drug metabolism in human liver microsomes assessed as CYP450 mediated compound […] by measuring parent compound remaining at 5 uM after 60 mins in presence of NADPH by UPLC/MS/ESI analysis; assay type: ADME; conditions: read-out: Stability
[16] = Drug metabolism in human liver microsomes assessed as CYP450 mediated compound […] by measuring parent compound remaining at 5 uM after 30 mins in presence of NADPH by UPLC/MS/ESI analysis; assay type: ADME; conditions: read-out: Stability
[17] = Drug metabolism in human liver microsomes assessed as UGT mediated compound […] by measuring parent compound remaining at 5 uM after 30 mins in presence of UDPGA by UPLC/MS/ESI analysis; assay type: ADME; conditions: read-out: Stability
[18] = Drug metabolism in human plasma assessed as parent compound remaining after 15 mins by UPLC/MS/ESI analysis; assay type: ADME, cell-free; conditions: 0.25 h
[19] = Drug metabolism in human plasma assessed as parent compound remaining after 60 mins by UPLC/MS/ESI analysis; assay type: ADME, cell-free; conditions: read-out: Stability
[20] = Drug metabolism in mouse liver microsomes assessed as UGT mediated compound […] by measuring parent compound remaining at 5 uM after 30 mins in presence of UDPGA by UPLC/MS/ESI analysis; assay type: ADME; conditions: 0.5 h; method in brief: as §1
[21] = Drug metabolism in mouse liver microsomes assessed as CYP450 mediated compound […] by measuring parent compound remaining at 5 uM after 15 mins in presence of NADPH by UPLC/MS/ESI analysis; assay type: ADME; conditions: read-out: Stability
[22] = Drug metabolism in human plasma assessed as parent compound remaining after 1440 mins by UPLC/MS/ESI analysis; assay type: ADME, cell-free; conditions: read-out: Stability
Method in brief: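 Compound incubated in human plasma for 24 h at 37 °C, and the fraction of parent compound remaining was determined.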

| Structure (SMILES) | pIC50 [1] | pIC50 [2] | pIC50 [3] | pIC50 [4] | pIC50 [5] | pIC50 [6] | also measured |
| --- | --- | --- | --- | --- | --- | --- | --- |
| Nc1nc(Nc2ccc(F)cc2)nc(Sc2ccc(F)cc2)n1 | 5.16 | < 4.19 | < 4.19 | 5.09 | < 4.19 | 5.10 |  |
| Cc1ccc(Nc2nc(N)nc(Nc3c(Br)cc(C)cc3Br)n2)cc1 | < 4.19 | 5.09 | 5.04 | 4.49 | < 4.19 | 4.49 |  |
| Cc1cc(C)c(Oc2nc(N)nc(Nc3ccc(C(F)(F)F)cc3)n2)c(C)c1 | 5.62 | 5.19 | 5.16 | 5.09 | 5.06 | 5.10 |  |
| Cc1ccc(Nc2nc(N)nc(Nc3ccc(C#N)cc3)n2)c(Cl)c1 | < 4.19 | < 4.19 | 5.11 | 4.29 | 4.53 | < 4.19 |  |
| Cc1cc(C)c(Oc2nc(N)nc(Oc3ccc(F)cc3)n2)c(C)c1 | < 4.19 | < 4.19 | 5.37 | 5.09 | < 4.19 | 5.10 |  |
| Cc1ccc(Oc2nc(N)nc(Nc3ccc(F)cc3)n2)c(Cl)c1 | 5.11 | < 4.19 | 6.30 | 4.56 | 4.29 | 4.49 | remaining at 1 h, 5 µM [7]: 79%; remaining at 0.25 h, 5 µM [8]: 88%; remaining at 0.25 h, 5 µM [9]: 90%; remaining at 0.5 h, 5 µM [10]: 6%; Stability [11]: 108%; Stability [12]: 124%; Stability [13]: 113%; remaining at 1 h, 5 µM [14]: 1.4%; remaining at 1 h, 5 µM [15]: 67%; remaining at 0.5 h, 5 µM [16]: 87%; remaining at 0.5 h, 5 µM [17]: 88%; Stability [18]: 121%; remaining at 1 h [19]: 117%; Stability [20]: 109%; remaining at 0.25 h, 5 µM [21]: 25%; remaining at 24 h [22]: 100% |
| O=C(O)Cc1ccccc1Nc1c(Cl)cccc1Cl [DICLOFENAC] |  |  |  |  |  |  | Stability [11]: 38%; Stability [13]: 30%; Stability [20]: 28% |
| CC1CS(=O)(=O)CCN1/N=C/c1ccc([N+](=O)[O-])o1 (stereo not given) [NIFURTIMOX] | 6.05 |  |  |  |  |  |  |
| Cc1ccc(Nc2nc(N)nc(Nc3ccc(C#N)cc3)n2)cc1 | < 4.19 | < 4.19 | < 4.19 | < 4.19 | < 4.19 | < 4.19 |  |
| Cc1cc(Br)c(Nc2nc(N)nc(Nc3ccc(F)cc3)n2)c(Br)c1 | < 4.19 | 5.17 | 5.15 | < 4.19 | < 4.19 | < 4.19 |  |
| Cc1cc(C)c(Oc2nc(N)nc(Nc3cc(F)cc(F)c3)n2)c(C)c1 | 5.64 | 5.36 | 5.89 | 5.09 | 4.76 | 5.10 |  |
| Cc1cc(F)cc(C)c1Nc1nc(N)nc(Nc2ccc(C#N)cc2)n1 | 5.10 | 4.63 | 5.10 | 5.02 | 5.08 | 4.49 |  |
| Cc1cc(C)c(Oc2nc(N)nc(Nc3ccc(Cl)cc3)n2)c(C)c1 | 5.51 | 5.19 | 5.82 | 5.09 | 4.58 | 5.10 |  |
| Nc1nc(Nc2ccc(F)cc2)nc(Nc2ccc(F)cc2)n1 | < 4.19 | < 4.19 | 5.55 | < 4.19 | < 4.19 | < 4.19 |  |
| Cc1ccc(Oc2nc(N)nc(Nc3ccc(C#N)cc3)n2)cc1 | 5.10 | < 4.19 |  | < 4.19 | < 4.19 | < 4.19 |  |
| Cc1cc(C)c(Oc2nc(Nc3ccc(F)cc3)nc(N3CCCCC3)n2)c(C)c1 | 5.62 | < 4.19 | 5.09 | 5.09 | 5.27 | 4.49 |  |
| CC/C(=C(\c1ccccc1)c1ccc(OCCN(C)C)cc1)c1ccccc1 [TAMOXIFEN] |  | 4.99 |  |  |  |  |  |
| Cc1cc(C)c(Oc2ncnc(Nc3ccccc3)n2)c(C)c1 | 5.09 | 4.75 | 4.49 | 4.62 | 4.50 | 4.49 |  |
| N#Cc1ccc(Nc2nc(N)nc(Nc3ccc(F)cc3)n2)cc1 | 5.05 | < 4.19 | 4.40 | 4.49 | 4.58 | 4.49 |  |
| CNc1nc(Nc2ccc(F)cc2)nc(Oc2c(C)cc(C)cc2C)n1 | 5.11 | < 4.19 | 4.96 | 4.62 | 4.69 | 4.49 |  |
| Cc1ccc(Oc2nc(N)nc(Nc3ccccc3)n2)cc1 | < 4.19 | < 4.19 | 5.96 | 4.49 | < 4.19 | 4.49 |  |
| Cc1cc(C)c(Oc2ncnc(Nc3ccc(F)cc3)n2)c(C)c1 | 5.10 | 5.10 | 4.51 | 4.97 | 4.53 | < 4.19 |  |
| Cc1cc(C)c(Oc2nc(N)nc(Nc3c(F)cccc3F)n2)c(C)c1 | < 4.19 | < 4.19 | < 4.19 | 4.49 | < 4.19 | 4.49 |  |
